Measured values as given in ChEMBL document CHEMBL2169740 (J Med Chem, 2012).

Tests used:
[1] = Permeability of the compound at pH 7.4 by PAMPA; assay type: ADME
[2] = AUC in CD1 mouse at 30 mg/kg, po administered as single dose; assay type: ADME, organism-based; set-up: dose 30 mg/kg, route oral; settings: plasma
Method in brief: (§1)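 Female CD1 mice given one oral gavage dose (30, 50 or 200 mg/kg), n=3 per test article. Blood drawn from three mice at 15, 30, 60 min and 2, 4, 6, 8, 10, 24 h after dosing. Plasma concentration measured by LCMS over 24 h.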

[3] = AUC in CD1 mouse at 200 mg/kg, po administered as single dose; assay type: ADME, organism-based; set-up: dose 200 mg/kg, route oral; settings: plasma; method in brief: as §1
[4] = Cmax in CD1 mouse at 200 mg/kg, po administered as single dose; assay type: ADME, organism-based; set-up: dose 200 mg/kg, route oral; settings: in vivo; method in brief: as §1
[5] = system: Liver; test: Intrinsic clearance in CD1 mouse liver microsomes after 0.5 to 4 hrs by UPLC-MS analysis; assay type: ADME, Microsome
Method in brief: (§2)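 Pooled liver microsomes (female CD-1 mouse or mixed-gender human) at 0.5 mg/mL in 0.1 M potassium phosphate pH 7.4 with EDTA, with NADPH-regenerating solutions A+B; 37 °C with shaking; quenched at 0, 0.5, 1, 2, 4 h with cold methanol containing 10 μM warfarin internal standard. UPLC-MS (SIR); k from log peak-area-ratio slope, t1/2 = 0.693/k, CLint normalised to microsomal protein; triplicate.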

[6] = Cmax in CD1 mouse at 30 mg/kg, po administered as single dose; assay type: ADME, organism-based; set-up: dose 30 mg/kg, route oral; settings: in vivo; method in brief: as §1
[7] = system: Liver microsomes; test: Intrinsic clearance in human liver microsomes after 0.5 to 4 hrs by UPLC-MS analysis; assay type: ADME, Microsome; method in brief: as §2
[8] = AUC (infinity) in CD1 mouse at 50 mg/kg, po administered as single dose; assay type: ADME, organism-based; set-up: time infinity, dose 50 mg/kg, route oral; settings: plasma; method in brief: as §1
[9] = Cmax in CD1 mouse at 50 mg/kg, po administered as single dose; assay type: ADME, organism-based; set-up: dose 50 mg/kg, route oral; settings: in vivo; method in brief: as §1
[10] = Permeability of the compound at pH 4.0 by PAMPA; assay type: ADME
Method in brief: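 PAMPA: compound diluted in system buffer at pH 7.4 or 4 as donor; membrane coated with GIT lipid; acceptor buffer; stirred 30 min with 40 μm aqueous boundary layer. UV spectra (250–500 nm) of reference, donor and acceptor; permeability coefficient from spectral AUCs; triplicate.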

Compound	permeability [1]	AUC(0-inf) [2]	AUC(0-inf) [3]	Cmax [4]	Intrinsic clearance (CLint) [5]	Cmax [6]	Intrinsic clearance (CLint) [7]	AUC(0-inf) [8]	Cmax [9]	permeability [10]
CCOC(=O)c1c(-c2cccc(Oc3ccccc3)c2)[nH]c2cc(OC)ccc2c1=O	750 ×10⁻⁶ cm/s	0.15 µM·h	1 µM·h	400 nM	35 µL/min/mg	60 nM				
CCOC(=O)c1c(-c2cccc(Cl)c2)[nH]c2cc(OC)ccc2c1=O					16 µL/min/mg		3.4 µL/min/mg			
CCOC(=O)c1c(-c2cccc(OC)c2)[nH]c2cc(OC)ccc2c1=O		8 µM·h	7.8 µM·h	5800 nM	7.9 µL/min/mg	8000 nM	5.7 µL/min/mg			
CCOC(=O)c1c(-c2cccc(-c3ccccc3)c2)[nH]c2cc(OC)ccc2c1=O	2900 ×10⁻⁶ cm/s	1.7 µM·h	4.3 µM·h	430 nM	5.7 µL/min/mg	230 nM	5 µL/min/mg			
COc1cc2[nH]c(-c3cccc(Oc4ccccc4)c3)c(C(=O)OCCO)c(=O)c2cc1F	620 ×10⁻⁶ cm/s				11 µL/min/mg		4.8 µL/min/mg			
CCOC(=O)c1c(-c2cccc(Oc3ccccc3)c2)[nH]c2cc(OC)c(F)cc2c1=O	560 ×10⁻⁶ cm/s				16 µL/min/mg					
CCOC(=O)c1c(-c2cccc(OCC)c2)[nH]c2cc(OC)ccc2c1=O	260 ×10⁻⁶ cm/s	5.1 µM·h	10 µM·h	2400 nM	12 µL/min/mg	1900 nM	5.7 µL/min/mg			
CCOC(=O)c1c(-c2cc(F)cc(OC)c2)[nH]c2cc(OC)c(F)cc2c1=O	230 ×10⁻⁶ cm/s		19 µM·h	1600 nM	6.7 µL/min/mg		56 µL/min/mg	9.3 µM·h	710 nM	
CCOC(=O)c1c(-c2cccc(Br)c2)[nH]c2cc(OC)c(F)cc2c1=O	670 ×10⁻⁶ cm/s		160 µM·h	39000 nM	2.7 µL/min/mg		1.2 µL/min/mg	71 µM·h	31000 nM	
CCCOc1cccc(-c2[nH]c3cc(OC)ccc3c(=O)c2C(=O)OCC)c1	340 ×10⁻⁶ cm/s	1.6 µM·h	7.7 µM·h	1800 nM	39 µL/min/mg	300 nM	12 µL/min/mg			
CCOC(=O)c1c(-c2ccc3c(c2)OCO3)[nH]c2cc(OC)ccc2c1=O		6.1 µM·h	65 µM·h	5000 nM	12 µL/min/mg	1500 nM	12 µL/min/mg			
COc1cc2[nH]c(-c3cccc(Oc4ccccc4)c3)c(C(=O)OCCCN3CCOCC3)c(=O)c2cc1F	880 ×10⁻⁶ cm/s				24 µL/min/mg		11 µL/min/mg			30 ×10⁻⁶ cm/s
CCOC(=O)c1c(-c2cccc(Cl)c2)[nH]c2cc(OC)c(F)cc2c1=O	410 ×10⁻⁶ cm/s		280 µM·h	66000 nM	4 µL/min/mg		0.5 µL/min/mg	130 µM·h	38000 nM	
